# From PubChem
# This is a sample that favours compounds with a hit; in the whole collection about 1.6% have one here.
# NR1D1 modulator: modulators of human Rev-erb alpha DNA binding. P20393. Rev-erbα–FITC-DNA binding, fluorescence polarization, 90 min. activity, % at 10 µM. hit rate 0.79% among 370,000. AID 1259318;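 active means activity above about 14%, limit read from the data; passing the limit was not always enough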;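 further: 0% = DMSO wells with 35 nM protein and 100% = DMSO wells with 750 nM protein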
# Target sequence (P20393 whole entry, looked up): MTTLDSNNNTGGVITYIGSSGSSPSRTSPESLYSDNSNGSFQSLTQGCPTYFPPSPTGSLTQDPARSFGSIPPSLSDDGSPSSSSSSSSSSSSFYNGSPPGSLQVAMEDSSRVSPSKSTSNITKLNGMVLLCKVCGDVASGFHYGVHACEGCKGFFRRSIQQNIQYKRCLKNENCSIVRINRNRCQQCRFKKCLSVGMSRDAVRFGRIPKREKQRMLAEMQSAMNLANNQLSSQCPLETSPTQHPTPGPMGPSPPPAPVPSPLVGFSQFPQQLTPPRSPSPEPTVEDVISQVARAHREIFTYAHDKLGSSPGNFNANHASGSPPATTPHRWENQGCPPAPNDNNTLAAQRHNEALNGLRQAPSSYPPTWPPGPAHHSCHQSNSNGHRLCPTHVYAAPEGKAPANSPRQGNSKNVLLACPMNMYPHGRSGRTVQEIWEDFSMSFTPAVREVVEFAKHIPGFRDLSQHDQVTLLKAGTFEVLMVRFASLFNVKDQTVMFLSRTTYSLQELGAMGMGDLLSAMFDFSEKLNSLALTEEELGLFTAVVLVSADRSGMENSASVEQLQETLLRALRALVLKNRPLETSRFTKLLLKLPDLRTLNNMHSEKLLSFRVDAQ
# NR2E3 ag-1: human photoreceptor-specific nuclear receptor agonism. Q9Y5X4. CHO-S Gal4-NCOR/VP16-NR2E3 two-hybrid, luciferase. hit rate 0.35% among 360,000. inhibition of corepressor binding, % at 3.98 µM;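 active means inhibition above the mean of all tested compounds plus 3 SD, cut at about 70% in these data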;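 further: 0% = DMSO with NR2E3 transfected cells and 100% = cells lacking NR2E3 construct; higher means lower luciferase signal from less NR2E3 corepressor binding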
# VLA-4 inh: inhibition in a human VLA-4 binding assay | P13612 | VLA-4 expressing cells, ligand binding flow cytometry | inhibition, % (about 7 µM as worked out from the volumes in the protocol) | hit rate 0.2% among 330,000 | AID 2557; in the data active means inhibition above about 50%
# PG9 binder: small molecules binding HIV-1 gp120 antibody PG9 | TR-FRET gp120-PG9 antibody binding | inhibition, % at 6.7 µM | hit rate 0.43% among 360,000; in the data active means inhibition above about 8.5%
# NR2E3 ag-2: activates human photoreceptor nuclear receptor NR2E3 | GST-NR2E3/biotin-RetCOR TR-FRET, 1536-well | AID 2300 | inhibition of corepressor binding, % at 4.78 µM | hit rate 0.12% among 320,000 | Q9Y5X4;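 active means percent inhibition above the cutoff of mean plus 3 SD of all tested compounds, set per screening campaign, cut at about 20% in these data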;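 further: 0% = DMSO wells and 100% = biotin wells as full block of FRET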
#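 Assay system: NR2E3–RetCOR corepressor complex. Quantity: 1.35 nM GST-NR2E3. Buffer or medium: pH 7.5 Tris-based buffer. Reagent: biotinylated RetCOR corepressor at 7 nM final. Schedule: 5 h at 4 °C. Detection: TR-FRET, emission read at 617 and 671 nm. Replicates: one well per compound, singlicate testing.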
# Rev-erbA confirm: confirmation of modulators of human Rev-erb alpha DNA binding; shares compounds with NR1D1 modulator; AID 1259319; hit rate 61% among 3,000; Rev-erb alpha FITC-DNA binding, fluorescence polarization, 90 min; activation, % at 25 µM;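 active means activation at or above a set limit, or at least 3 SD above the negative control mean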;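 further: 0% = 35 nM protein with DMSO and 100% = 750 nM protein high control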
# RORg counter: RORgamma DNA-binding activity, dose-response counter-screen; IC50, µM; AID 1259320; shares compounds with NR1D1 modulator; purified RORgamma protein-FITC-DNA binding, fluorescence polarization; hit rate 8% among 910;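 active means Compounds whose fitted half-maximal concentration for disrupting protein-DNA binding is below 10 micromolar; the record names Rev-erb in its text, so the target is in doubt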
# Starred values were filed as active, the others as inactive; i = inactive; . = no result given.
SMILES,NR1D1 modulator,NR2E3 ag-1,VLA-4 inh,PG9 binder,NR2E3 ag-2,Rev-erbA confirm,others
CN(C)c1ccc(/C=C(\C#N)C(=O)OCC(=O)N(C)C2CCS(=O)(=O)C2)cc1 (stereo not drawn),20*,11,-11,-7,-5,16*,
CC12CCC(=O)N1C(C(=O)Nc1cc(C(F)(F)F)ccc1N1CCCCC1)CS2 (stereo not drawn),15*,20,2,2,0,14,
Cc1nc(NC(=O)c2ccco2)sc1C(=O)O,2,-6,-3,-1,2,.,
O=C1c2cnc3nc(SCc4cccc(Cl)c4)nn3c2CC2c3ccccc3CCN12 (stereo not drawn),34*,-18,-9,-2,-2,11,
COc1ccc(NC(=O)C(Cl)=C(Cl)Cl)cn1,-4,-28,.,-1,.,.,
O=C(CSc1ncnc2c1oc1ccccc12)Nc1ccc2c(c1)OCCO2,676*,10,14,8,-1,569*,RORg counter=i
NS(=O)(=O)c1ccc(CCNc2ccn3nc(-c4cccc(C(F)(F)F)c4)cc3n2)cc1,28*,-12,.,-1,.,9,
COc1ccc(C2=NN(C(=O)CSc3nnc(C)n3C)C(c3ccco3)C2)cc1 (stereo not drawn),-3,2,0,-3,0,.,
O=C(Nc1cc(S(=O)(=O)N2CCOCC2)ccc1N1CCCCC1)c1cc(-c2ccccn2)nc2ccccc12,25*,17,-14,-1,0,2,
COCCOC(=O)c1c(C)oc2ccc(OCc3cc(C(=O)OC)oc3C)cc12,0,15,5,-1,1,.,
Cc1ccccc1-c1nnn(CC(=O)NCc2ccc3c(c2)OCO3)n1,0,-7,-4,1,-2,.,
Cc1ccc(/C(O)=C2/C(=O)C(=O)N(c3ccccn3)C2c2ccc(F)cc2)cc1 (stereo not drawn),-12,-11,-7,4,6,.,
CN1Cc2nnn(Cc3ccccc3)c2-c2cc(N3CCCC3)ccc2S1(=O)=O,2,.,.,.,.,.,
CCOc1cccc2cc(C(N)=O)c(=NCc3ccccc3)oc12,48*,-9,4,-3,1,17*,
CC1=Nc2ccccc2/C1=C/c1sc(=S)n(-c2cccc(C(=O)O)c2)c1O,48*,-8,.,0,.,52*,RORg counter=>40
Cc1ccc(C(=O)N2CCC(C(=O)c3c(C)cc(C)cc3C)CC2)cc1,-2,37,-1,0,-3,.,
COC(=O)Cn1cc(/C=C/c2cc[n+](C)cc2)c2ccccc21,55*,-6,-47,-3,-7,63*,RORg counter=>40
C=C(C)CSc1nc(N)c2c(C)c(C)sc2n1,26*,-26,20,1,5,26*,
O=C(CSc1nc2ncc(Br)cc2[nH]1)Nc1ccccc1-c1ccccc1,5,-6,13,-2,3,.,
N#CCCn1cc(/C=C(\C#N)c2nc3ccccc3s2)c(-c2ccc(F)cc2)n1,45*,-32,-16,-2,-2,35*,
CN(C)c1ccc(/C=C/c2nc3ccccc3c(=O)n2-c2ccc(C(=O)O)cc2)cc1,23*,-29,-133,0,-1,24*,
Cc1ccnc(NC(=O)c2cc(-c3ccc(Cl)s3)nc3ccccc23)c1,24*,-33,4,-4,-4,-6,
CCOC(=O)/C(C#N)=C/C=C1\C=Cc2ccccc2N1CC,74*,-6,-67,-13,-1,56*,RORg counter=7.4*
C=CCNC(=O)CN(C(=O)Cc1ccc(Cl)nc1)c1cccc(Br)c1,-5,.,.,.,.,.,
CCOC(=O)c1nn2c(C(F)(F)F)cc(-c3ccc(OC)cc3)nc2c1Br,41*,-10,2,-1,1,5,
SMILES,NR1D1 modulator,NR2E3 ag-1,VLA-4 inh,PG9 binder,NR2E3 ag-2,Rev-erbA confirm,others
CN(C)c1ccc(/C=c2\sc3n(c2=O)CCCN=3)cc1,27*,-119,-3,-18,-4,17,
CCOC(=O)c1sc(=NC(=O)c2cccs2)n(C)c1C,31*,-117,4,0,-4,15,
O=C(CSc1nnc(Cc2cccs2)n1-c1ccc(Cl)cc1)Nc1ccc(OCc2ccccc2)cc1,-2,.,.,.,.,.,
COc1ccc2ccccc2c1C=NNC(=O)c1cc(-c2ccc(C)cc2)n[nH]1,-5,.,.,.,.,.,
CCOc1ccccc1CNS(=O)(=O)c1cnc[nH]1,0,3,-2,0,3,.,
Cc1nn(-c2ccc(Cl)c(Cl)c2)c(=O)c2ccccc12,48*,-36,6,-1,-4,41*,RORg counter=>40
NC(=O)CC(NC(=O)c1ccccc1)c1ccc(NCc2ccccn2)c([N+](=O)[O-])c1 (stereo not drawn),0,-2,1,1,3,.,
Cc1cc(Br)cn2c(Cc3ccccc3)c(-c3ccc(Cl)cc3)nc12,25*,5,.,1,.,12*,
Cc1ccccc1OCCn1cc(C(=S)N2CCCC2)c2ccccc21,1,-12,-7,-1,-2,.,
CCOc1ccc2cc(C#N)c(SCC(=O)N3CCC(C)CC3)nc2c1,70*,-11,-8,-1,2,34*,
Fc1cccc2sc(Nc3nc4cc5c(cc4s3)OCO5)nc12,19,-190,3,0,2,.,
COc1cccc(OC)c1-c1nn2c(-c3cc(-c4ccccc4)n[nH]3)nnc2s1,65*,-3,23,-17,-14,83*,RORg counter=>40
COc1nc(-c2ccccc2)ccc1-c1noc(-c2cccnc2)n1,35*,-9,-13,-2,1,5,
CCCN1C=CC(=CC=C(C#N)C#N)C=C1,28*,8,-10,-13,-13,13,
COC(=O)c1cc(COc2ccc3c(c2)oc(=O)c2ccccc23)c(C)o1,29*,-7,-2,2,-2,24*,
CCOC(=O)c1c(NC(=S)NCCc2ccccc2)sc2c1CC(C(C)C)OC2 (stereo not drawn),26*,-59,16,1,4,25*,
CN(Cc1ccc(F)cc1)C(=O)c1cccc(S(=O)(=O)N2CCN(c3ccccc3)CC2)c1,2,31,1,-2,1,.,
